# Bioassay records (PubChem BioAssay)
# Rows were chosen to be rich in hits. Some 1.6% of all compounds tested hit in one or more screens of this group.
# eIF4E 4G PPI: blocks eIF4E binding to eIF4G | inhibition, % at 21.7 µM | P63073+Q04637 | TR-FRET eIF4E-eIF4GI(517-606) binding, 2 h | 220,000 compounds, 0.37% hits;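 further: 0% = full FRET control wells and 100% = background wells lacking eIF4GI fragment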
# p97 inhibitor: human p97 ATPase inhibition; 220,000 compounds, 0.42% hits; P55072; inhibition, % at 8 µM; recombinant p97 ATPase, Kinase-Glo ATP luminescence, 3 h; AID 1481; in the data active means inhibition above about 15%;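 further: 0% = DMSO vehicle and 100% = wells lacking enzyme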
# Target sequence (P55072 whole entry, looked up): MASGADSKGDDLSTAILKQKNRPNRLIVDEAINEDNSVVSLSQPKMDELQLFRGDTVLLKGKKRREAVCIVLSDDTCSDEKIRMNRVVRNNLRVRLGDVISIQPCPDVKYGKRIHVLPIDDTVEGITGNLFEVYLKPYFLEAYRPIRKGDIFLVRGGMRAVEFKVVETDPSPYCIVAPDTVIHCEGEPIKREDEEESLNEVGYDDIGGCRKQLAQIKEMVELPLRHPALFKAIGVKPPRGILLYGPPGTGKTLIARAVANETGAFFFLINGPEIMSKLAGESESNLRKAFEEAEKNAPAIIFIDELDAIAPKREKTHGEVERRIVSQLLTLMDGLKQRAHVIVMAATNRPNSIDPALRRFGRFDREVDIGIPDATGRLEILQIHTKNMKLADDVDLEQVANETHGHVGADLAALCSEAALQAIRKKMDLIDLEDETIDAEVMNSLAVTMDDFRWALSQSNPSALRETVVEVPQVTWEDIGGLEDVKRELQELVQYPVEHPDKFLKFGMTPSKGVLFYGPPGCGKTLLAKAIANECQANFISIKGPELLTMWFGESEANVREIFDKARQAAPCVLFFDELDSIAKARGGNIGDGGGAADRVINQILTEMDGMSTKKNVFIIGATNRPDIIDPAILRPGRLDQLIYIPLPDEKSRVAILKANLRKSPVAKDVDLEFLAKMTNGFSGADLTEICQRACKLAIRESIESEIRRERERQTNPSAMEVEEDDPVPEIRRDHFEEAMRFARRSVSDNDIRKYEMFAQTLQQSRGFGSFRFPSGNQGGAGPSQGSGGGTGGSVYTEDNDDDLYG
# 14-3-3 Bad PPI: disrupts binding of bovine 14-3-3 zeta to phospho-Bad peptide | TR-FRET 14-3-3zeta/Dy647-pBad peptide displacement, 1 h | inhibition, % at 21.7 µM | 220,000 compounds, 0.71% hits | AID 781;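 active means inhibition above about 70%, limit read from the data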;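 further: 0% = full 14-3-3 plus peptide FRET controls and 100% = background without 14-3-3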
# p47phox inh: p47phox (human) inhibition | P14598 | p47phox/p22phox peptide binding, fluorescence polarization, 2 h | inhibition, % at 24.7 µM | 220,000 compounds, 0.53% hits | AID 1274;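 further: 0% = p47phox with labelled peptide and 100% = labelled peptide alone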
# UBC9 SUMO inh: SUMOylation inhibition; P63279; HTRF SUMOylation assay, SAE1/SAE2 + UBC9, in vitro; inhibition, % at 35 µM; 290,000 compounds, 0.36% hits; AID 2006; in the data active means inhibition above about 50%, passing the limit was not always enough
# Tb MetRS inh: blocks T. brucei methionyl-tRNA synthetase activity; purified T. brucei MetRS, ATP depletion, Kinase-Glo luminescence; inhibition, % at 11.9 µM; 360,000 compounds, 0.4% hits; AID 624268;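 active means inhibition above a per-plate cutoff of the control wells' mean inhibition plus 3 SD, cut at about 5.5% in these data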;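 further: 0% = DMSO wells median and 100% = median of wells with control inhibitor compound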
#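 Dosing: 11.9 µM single point; system: parasite MetRS enzyme; technique: luminescence of leftover ATP; times: 15 min enzyme-compound preincubation, 2 h reaction, 10 min detection, 25 °C; replicates: each compound tested once; read-out basis: percent inhibition relative to median high and low control wells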
# Tb MetRS conf: Trypanosoma brucei MetRS inhibition confirmed; shares compounds with Tb MetRS inh; T. brucei MetRS enzyme, luminescence (ATP depletion); inhibition, % at 11.9 µM; 1,400 compounds, 93% hits; AID 624412; in the data active means inhibition above about 7%
# Jurkat cytotox: counter-screen for T. brucei MetRS inhibitors: Jurkat cell cytotoxicity; shares compounds with Tb MetRS inh; 1,400 compounds, 12% hits; Jurkat cells viability, ATP luminescence; inhibition, % at 8.3 µM; in the data active means inhibition above about 15%;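 further: 0% = vehicle and 100% = reference inhibitor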
# Tb MetRS inh FP: orthogonal test for Trypanosoma brucei MetRS inhibitors. inhibition, % at 11.9 µM. 1,400 compounds, 44% hits. purified T. brucei MetRS, fluorescence polarization. shares compounds with Tb MetRS inh; in the data active means inhibition above about 17%;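 further: 0% = vehicle wells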
# Starred values were filed as active, the others as inactive; · = not tested or not shown.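 How the source made its calls, unless noted: active means inhibition above about 30% (limit read from the data); inactive means the rest.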
SMILES,eIF4E 4G PPI,p97 inhibitor,14-3-3 Bad PPI,p47phox inh,UBC9 SUMO inh,Tb MetRS inh,Tb MetRS conf,Jurkat cytotox,Tb MetRS inh FP
Cc1cc(Br)ccc1NC(=O)CN(C)C(=O)CCSc1ccc(F)cc1,·,·,·,·,·,2,·,·,·
CCCCN(C)C(=O)c1sc(=O)n(Cc2c(C)cccc2C)c1C,·,·,·,·,·,0,·,·,·
CCCC(NC(=O)C(C)NC(=O)CO/N=C1\C=C2CCC3C4CCC(C(C)=O)[C@@]4(C)CCC3[C@@]2(C)CC1)C(=O)O (some centres undefined),·,·,·,·,15,1,·,·,·
O=c1[nH]c2cc3ccccc3cc2nc1-c1nnnn1Cc1ccccc1,·,·,·,·,·,22*,38*,9,18*
NC(=NCCc1ccccc1)NS(=O)(=O)c1ccccc1F,·,·,·,·,-10,0,·,·,·
O=C(CSc1nc2ccccc2[nH]1)NCc1ccc2c(c1)OCO2,-4,2,-10,-3,10,28*,43*,1,20*
Cc1ccc(NC(=S)Nc2cccc(-c3n[nH]c(=S)o3)c2)cc1,-1,1,-7,-35,-6,1,·,·,·
N#CC(c1cccc(C(F)(F)F)c1)(c1ncc(C(F)(F)F)cc1Cl)N1CCOCC1 (centres undefined),1,-3,6,-12,7,-1,·,·,·
Cc1ccccc1Oc1cc(NC(=O)Cn2cnc([N+](=O)[O-])c2)cc([N+](=O)[O-])c1,0,4,-3,-11,6,9.6*,24*,12,17*
Nc1n[nH]c(N)c1N=Nc1ccccc1F,·,·,·,·,-14,0,·,·,·
CCn1cc(S(=O)(=O)NCCc2ccc(OC)c(OC)c2)cn1,·,·,·,·,-5,0,·,·,·
COc1ccc(NC(=O)Nc2ccccc2)cc1S(=O)(=O)N1CCCCC1,2,-1,-7,-6,9,11*,27*,7,15
OCC1(CCOc2ccccc2)CCN(Cc2cn[nH]c2-c2ccc(F)cc2)CC1,2,0,-7,-8,21,0,·,·,·
Cn1nnc(NCc2cc(Br)ccc2OCc2ccccc2F)n1,5,2,12,0,-3,20*,24*,9,9
CCN(CC)c1ccc(/C=N/NC(=O)Cc2nnc(NC(=O)Nc3ccccc3)s2)cc1,-5,3,3,-191,16,8.4*,9.2*,3,5
c1ccc2c(CCNc3ncnc4nc[nH]c34)cccc2c1,4,3,-8,-8,27,43*,58*,10,35*
CCCCc1c(-c2ccccc2OC)ncn1CCc1cccc(Cl)c1,·,·,·,·,·,5.8*,16*,36*,5
O=C(CSc1nc2ncccc2[nH]1)Nc1ccc2c(c1)OCO2,2,6,2,-11,17,16*,27*,0,17*
CCOc1ccc(CSCCNC(=S)Nc2ccccc2)cc1,-8,-10,-6,1,-3,14*,25*,16*,16
Cc1ccccc1C(=O)N(C)[C@H]1C[C@H]2c3[nH]c4ccccc4c3CCN2C(=O)[C@H]1[C@H](C)O,·,·,·,·,·,31*,48*,4,18*
COCCn1c(SCC(=O)Nc2ccccc2OC)nc2ccccc2c1=O,·,·,·,·,-6,0,·,·,·
COCCCN1C(=O)C(CC(=O)NC(c2ccccc2)c2ccccc2)CC(C(=O)N(C(C)C)C(C)C)=C1C (centres undefined),·,·,·,·,·,0,·,·,·
CCCCn1c(NC(=O)c2ccccc2)c(C#N)c2nc3ccccc3nc21,-17,40*,17,-54,98*,11*,15*,4,7
Cc1cccc(CC(Cc2nc3ccccc3[nH]2)c2nc3ccccc3[nH]2)c1 (centres undefined),1,0,9,-8,-38,8.4*,21*,10,9
S=C(NCCSCc1ccc(Cl)c(Cl)c1)Nc1ccccc1,·,-5,·,·,·,41*,57*,-5,41*
SMILES,eIF4E 4G PPI,p97 inhibitor,14-3-3 Bad PPI,p47phox inh,UBC9 SUMO inh,Tb MetRS inh,Tb MetRS conf,Jurkat cytotox,Tb MetRS inh FP
O=C(COc1ccc(S(=O)(=O)N2CCOCC2)cc1)Nc1ccc(Br)cc1,·,·,·,·,·,18*,50*,17*,33*
CN(C)C(CNc1ncnc2sccc12)c1ccccc1 (centres undefined),1,3,-9,-4,7,8.0*,1,-4,-1
Cc1cc(Cl)ccc1OCc1cn2cccnc2n1,2,2,-1,0,0,11*,21*,5,2
Cc1ccc(S(=O)(=O)N2CCN(c3ccc(S(=O)(=O)N4CCOCC4)cn3)CC2)cc1,-21,2,33,-11,-3,-2,·,·,·
Clc1cc(Br)ccc1NCc1cccnc1,·,·,·,·,-12,5,·,·,·
Cc1ccccc1-c1cnc(C(O)c2cc(Cl)cc(Cl)c2)[nH]1 (centres undefined),·,·,·,·,·,53*,81*,6,57*
O=C(O)c1ccc(-n2c(O)c(C=C3N=c4ccccc4=N3)sc2=S)cc1,-2,10,-12,-11,0,7.8*,33*,-5,11
Cn1cnc(S(=O)(=O)N2CCCCC2c2cc(C(=O)Nc3ccc(F)c(Cl)c3)no2)c1 (centres undefined),·,·,·,·,·,0,·,·,·
Cc1ccc(Cn2nnnc2CN2CCC(c3nc4ccc(Cl)cc4[nH]3)CC2)cc1,-5,-4,-3,-11,-15,21*,36*,43*,12
Cc1ccc(-c2csc(NC(=O)CSc3nnc4c(n3)[nH]c3ccccc34)n2)cc1,2,-1,68,-16,23,7.7*,15*,18*,9
COc1ccc(C(C)=O)cc1COC(=O)c1c(C)noc1C,12,-1,-12,27,8,0,·,·,·
O=C(CCn1c(=O)oc2ccccc21)Nc1ccc2c(c1)OCCO2,-18,·,-1,-2,-4,21*,0,14,1
O=C(NCCN1CCOCC1)c1ccc(/C=C2\Sc3ccccc3N(Cc3ccccc3F)C2=O)cc1,·,·,·,·,-2,0,·,·,·
COc1ccc(S(=O)(=O)N2CCN(C(=O)CC3CC4CCC3C4)CC2)cc1 (centres undefined),·,·,·,·,·,0,·,·,·
CCCc1cc(=O)[nH]c2nnc(SCC(=O)Nc3cc(C)on3)n12,·,·,·,·,·,0,·,·,·
COc1ccc(NC(=O)CC2C(=O)N(C)C(=S)N2CCc2ccc(F)cc2)cc1 (centres undefined),2,1,1,-15,-5,50*,67*,12,43*
Cc1ccc(NC(=O)C2(C)CCN2Cc2ccccc2OC(F)F)cc1 (centres undefined),·,·,·,·,·,0,·,·,·
